Series [1] in a line: Fraction unbound in pig plasma. In kind it is ADME, cell-free, Sus scrofa. In outline:
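Femoral-vein plasma drawn at 30 and 300 min. […] Unbound and total plasma concentrations measured by HPLC-UV at 210 nm after precipitation and solid-phase extraction, with testosterone as internal standard. Calibration range 0.003-1 µM; fraction unbound taken as Cu/Cp.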

A short description of series [2]: AUC (0 to 6 hrs) in castrated pig plasma withdrawn from hepatic vein at 0.8 mg/kg administered as intrajejunal dose 20 mins after ketoconazole administration by UPLC-tandem mass spectrometry. The series is classed as ADME, organism-based, Sus scrofa. Also noted: time < 6 hr, dose 0.8 mg/kg. Conditions: male. The method, boiled down:
(§1)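 Where ketoconazole was co-dosed, it was given at 10 mg/kg at the same jejunal site 20 min before. Plasma protein-precipitated with acetonitrile and analysed by UPLC-MS/MS (finasteride-d9). AUC0-6h, Cmax and t1/2 (ln2/λz) were derived by non- or compartmental analysis.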

Series [3] in a line: Volume of distribution at steady state in castrated pig at 0.2 mg/kg, iv by UPLC-tandem mass spectrometry. The series is classed as ADME, organism-based, Sus scrofa. The arrangement: dose 0.2 mg/kg, route intravenous. Conditions: male, in vivo, read-out: Vdss. In outline:
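Femoral plasma assayed over 0-6 h by UPLC-MS/MS. CL calculated as dose/AUCVF,0-6h; Vss calculated as MRT × CL, with MRT = AUMC0-6h/AUC0-6h.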

Series [4] can be described thus: Drug excretion in castrated pig urine assessed as fraction of the dose excreted at 0.2 mg/kg, iv measured during 6 hrs sampling by UPLC-tandem mass spectrometry. The series is classed as ADME, organism-based, Sus scrofa. Also noted: dose 0.2 mg/kg, route intravenous. Conditions: male, read-out: Drug excretion.
Series [5] is described as follows: Cmax in castrated pig bile at 0.8 mg/kg administered as intrajejunal dose 20 mins after ketoconazole administration by UPLC-tandem mass spectrometry. Conditions: male. The arrangement: dose 0.8 mg/kg. In kind it is ADME, organism-based, Sus scrofa.
A short description of series [6]: Terminal half life in castrated pig plasma withdrawn from portal vein at 0.8 mg/kg administered as intrajejunal dose by UPLC-tandem mass spectrometry. The series is classed as ADME, organism-based, Sus scrofa. The arrangement: dose 0.8 mg/kg. Conditions: male, read-out: beta t1/2 (converted). The method, boiled down:
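Portal, hepatic and femoral vein plasma sampled over 6 h and assayed by UPLC-MS/MS. Tmax read directly from the profiles. Terminal t1/2 calculated as ln2/λz by non- or compartmental analysis; values below LLOQ after Cmax excluded.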

Series [7] can be described thus: Cmax in castrated pig plasma withdrawn from femoral vein at 0.8 mg/kg administered as intrajejunal dose by UPLC-tandem mass spectrometry. In kind it is ADME, organism-based, Sus scrofa. Conditions: male. The arrangement: dose 0.8 mg/kg. In outline: as §1
The test system of series [8] is Plasma. Description: Drug metabolism in castrated pig plasma withdrawn from hepatic vein assessed as omega-hydroxy finasteride metabolite formation by UPLC-tandem mass spectrometry. In kind it is ADME, cell-free, Sus scrofa. In outline: (§2)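 Plasma sampled 0-6 h from portal, hepatic and femoral veins. Analysed by acetonitrile precipitation with finasteride-d9 internal standard, then UPLC-MS/MS in SRM mode, m/z 389.41 → 271.94 for the ω-hydroxy metabolite.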

In series [9] the test system is Plasma. Kind of series: Drug metabolism in castrated pig plasma withdrawn from portal vein assessed as omega-hydroxy finasteride metabolite formation by UPLC-tandem mass spectrometry. The series is classed as ADME, cell-free, Sus scrofa. In outline:
as §2

The nature of series [10]: Drug excretion in castrated pig urine assessed as fraction of the dose excreted at 0.8 mg/kg administered as intrajejunal dose measured during 6 hrs sampling by UPLC-tandem mass spectrometry. The arrangement: dose 0.8 mg/kg. Conditions: male, read-out: Drug excretion. In kind it is ADME, organism-based, Sus scrofa.

As to `CC(C)(C)NC(=O)[C@H]1CC[C@H]2[C@@H]3CC[C@H]4NC(=O)C=C[C@]4(C)[C@H]3CC[C@]12C` [FINASTERIDE], in series [1], the fraction unbound was determined as 0.17. In addition, the exposure AUC(0-t) at 6 h in [2] was determined as 4.1 µM·h. Moreover, the Vd in series [3] came out at 0.99 L/kg. Moreover, the dose excreted at 6 h in series [4] came out at 0.12%; in series [10], 0.02%. In addition, the Cmax turned out to be 2000 nM in series [5] and 600 nM in series [7]. Also, in series [6], the half-life was 1.5 h. Further, the Drug metabolism entry in the series with Plasma [8] and in the series on Plasma [9] was “metabolite_not_detected” throughout.

For the origin of these results see ChEMBL document CHEMBL3525971 (Drug Metab Dispos, 2011).
